From ChEMBL document CHEMBL3351628, “2,4,5-Trisubstituted thiazole derivatives: a novel and potent class of non-nucleoside inhibitors of wild type and mutant HIV-1 reverse transcriptase” (Eur J Med Chem, 2014)

Columns and labels:
HEK-293T = assay: Cytotoxicity against HEK293T cells at 10 uM after 48 hrs; format: cell-based; conditions: human
Summary of the method: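 HEK 293T cells incubated 48 h with compound at final 10 μM under the antiviral culture conditions, without virus. Viability read with a cell proliferation assay kit.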

[1] = system: Human immunodeficiency virus 1; assay: Antiviral activity against wild type HIV1 infected in HEK293T cells transfected with plasmid VSV-G/pNL4-3.luc.R-E- assessed as inhibition of viral replication after 48 hrs by luciferase reporter gene assay; format: functional, organism-based, HEK-293T; conditions: Human immunodeficiency virus 1, HEK-293T, 48 h; read-out: IC50
Summary of the method: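 VSV-G-pseudotyped single-cycle virus: VSVG plasmid plus env-deficient pNL4-3.luc.R⁻E⁻ vector (wild type or RT-mutant) co-transfected into HEK 293T by calcium phosphate. Medium changed at 16 h, supernatant collected 48 h post-transfection, normalised by p24 ELISA to 0.2 ng p24/mL. HEK 293T targets seeded a day ahead; compound added 15 min before virus. Cells lysed 48 h post-infection, luciferase read. IC50 from dose–infectivity curves.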

[2] = Retention time of the compound by HPLC analysis; format: physicochemical

Compound | Activity (HEK-293T) | IC50 [1] [µM] | Retention_time [2] [min]
COc1ccc(CNc2nc(-c3ccc(F)cc3)c(Cc3ccccc3)s2)cc1 | Non-toxic | 1.21 | 33.02
COc1ccc(CNc2nc(-c3ccccc3)c(Cc3ccccc3)s2)cc1 | Non-toxic | 0.18 | 28.38
COc1ccc(-c2nc(NCc3cccc(OC)c3)sc2Cc2ccccc2)cc1 | Non-toxic | 0.82 | 27.45
COc1ccc(CNc2nc(-c3ccc(OC)cc3)c(C)s2)cc1 | Non-toxic | 9.59 | 13.3
COc1ccc(-c2nc(NCc3ccc([N+](=O)[O-])cc3)sc2Cc2ccccc2)cc1 | Non-toxic | 0.8 | 28.54
COc1ccc(CNc2nc(-c3ccc(OC)cc3)c(Cc3ccc(F)cc3)s2)cc1 | Non-toxic | > 10 | 29.46
COc1ccc(CNc2nc(-c3ccccc3)c(Cc3ccc(C#N)cc3)s2)cc1 | Non-toxic | 4.79 | 17.21
COc1ccc(CNc2nc(-c3ccc(OC)cc3)c(Cc3ccc(OC)cc3)s2)cc1 | Non-toxic | > 10 | 26.12
COc1ccc(-c2nc(NCc3ccc(F)cc3)sc2Cc2ccccc2)cc1 | Non-toxic | 0.66 | 29.67
COc1ccc(Nc2nc(-c3ccccc3)c(Cc3ccccc3OC)s2)cc1 | Non-toxic | > 10 | 3.18
COc1ccc(-c2nc(/N=C/c3ccc(F)cc3)sc2Cc2ccccc2)cc1 | Non-toxic | > 10 | 14.58
COc1ccc(-c2nc(NCc3ccc(O)c(OC)c3)sc2Cc2ccccc2)cc1 | Non-toxic | 0.33 | 14.86
COc1ccc(CNc2nc(-c3ccco3)c(Cc3ccccc3)s2)cc1 | Non-toxic | 0.7 | 19.97
COc1ccc(-c2nc(NCc3c(Cl)cccc3Cl)sc2Cc2ccccc2)cc1 | Non-toxic | 7.21 | 7.67
COc1ccc(-c2nc(NCc3ccc(C#N)cc3)sc2Cc2ccccc2)cc1 | Non-toxic | 0.45 | 20.01
COc1ccc(CCNc2nc(-c3ccc(OC)cc3)c(Cc3ccccc3)s2)cc1 | Non-toxic | > 10 | 36.91
COc1ccc(-c2nc(NCc3cc(OC)c(OC)c(OC)c3)sc2Cc2ccccc2)cc1 | Non-toxic | > 10 | 17.16
COc1ccc(CNc2nc(-c3ccc(OC)cc3)c(Cc3ccc([N+](=O)[O-])cc3)s2)cc1 | Non-toxic | > 10 | 26.68
COc1ccc(-c2nc(NCc3cccc([N+](=O)[O-])c3)sc2Cc2ccccc2)cc1 | Non-toxic | 1.47 | 27.61
CCN(CC)c1nc(-c2ccc(OC)cc2)c(Cc2ccccc2)s1 | Non-toxic | 2.3 | 29.77
COc1ccc(-c2nc(NCc3cccnc3)sc2Cc2ccccc2)cc1 | Non-toxic | 4.67 | 10.25
COc1ccc(-c2nc(NCc3ccc4ccccc4c3)sc2Cc2ccccc2)cc1 | Non-toxic | 0.96 | 72.49
COc1ccc(CNc2nc(-c3ccccc3)c(Cc3ccccc3OC)s2)cc1 | Non-toxic | 0.13 | 27.75
COc1ccc(CNc2nc(-c3cc(OC)ccc3OC)c(Cc3ccccc3)s2)cc1 | Non-toxic | 6.2 | 18.55
